Compound activity (PubChem BioAssay)
Compounds with a hit are over-represented: about 1.5% of the library has one in this group of screens.
APJ antagonist – APJ receptor antagonism; P35414; inhibition, % at 20 µM; 0.32% of 330,000 active; CHO-K1 APJ beta-arrestin complementation, luminescence;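 active = inhibition above about 40% at 20 µM, limit read from the data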;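 note: cells challenged with 10 nM apelin-13 agonist together with compound; plate controls were apelin-13 plus DMSO wells for no effect and DMSO wells lacking apelin-13 for full effect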
APJ ag – APJ receptor agonism. P35414. CHO-K1 APJ PathHunter beta-arrestin, luminescence; 0% DMSO wells, 100% apelin. activation, % at 20 µM. 0.11% of 330,000 active. AID 2520;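 active = activation more than six SD over the plate average, tested at 20 µM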;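 note: 0% = DMSO alone and 100% = apelin-13 at 10 nM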
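Incubation: overnight seeding, 90 min compound at 25 °C, 1 h detection; test system: PathHunter CHO-K1 APJ (AGTRL-1) beta-arrestin reporter cells; amount: 1000 cells/well; doses: one dose, 20 µM compound, 1% DMSO; measured by: beta-gal luminescence; measure: agonist-driven arrestin binding to APJ; benchmarks: negative DMSO alone, positive Apelin-13 at 10 nM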
iPSC survival up – hiPSC single-cell survival enhancement; ATPlite luminescence; 100% = ROCK inhibitor wells, 0% = DMSO; survival enhancement, % at 20 µM; AID 602274; 0.044% of 360,000 active; in the data active = survival enhancement above about 18%;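 note: cells exposed to compounds for 16 hours before the ATP read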
CCR6 antag – CCR6 (human) receptor antagonism. 0.49% of 340,000 active. inhibition, % at 20 µM. AID 493098. CHO-K1 CCR6 PathHunter beta-arrestin, luminescence, CCL20-stimulated;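 active = compounds whose inhibition of the agonist-driven luminescence signal at 20 µM reaches about 50%, limit read from the data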;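 note: cells stimulated with CCL20 at 14 nM final; plate controls were DMSO with CCL20 for no effect and DMSO without agonist for full effect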
CXCR6 block – inhibitors of human CXCR6 receptor; O00574; CHO-K1 PathHunter CXCR6 beta-arrestin, luminescence; inhibition, % at 20 µM; 0.36% of 360,000 active; in the data active = inhibition above about 34%, passing the limit was not always enough;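 note: antagonist mode with CXCL16 agonist at 10 nM final; 0% = 10 nM CXCL16 with DMSO and 100% = unstimulated wells without agonist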
Target sequence (O00574 whole entry, looked up): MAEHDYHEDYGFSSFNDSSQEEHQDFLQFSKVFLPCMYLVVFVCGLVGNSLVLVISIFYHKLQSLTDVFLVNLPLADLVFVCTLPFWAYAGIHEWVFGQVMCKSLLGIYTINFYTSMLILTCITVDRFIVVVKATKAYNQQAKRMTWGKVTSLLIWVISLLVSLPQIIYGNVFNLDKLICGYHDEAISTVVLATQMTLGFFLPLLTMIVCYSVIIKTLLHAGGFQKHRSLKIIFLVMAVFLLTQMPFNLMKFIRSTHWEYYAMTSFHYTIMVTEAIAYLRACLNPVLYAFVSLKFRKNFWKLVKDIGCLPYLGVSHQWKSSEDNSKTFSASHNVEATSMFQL
EBI2 antag – blocks human EBI2 receptor beta-arrestin signaling; inhibition, % at 5 µM; 0.81% of 360,000 active; EBI2 beta-arrestin recruitment, luminescence, 7a,25-OHC stimulated; in the data active = inhibition above about 38%;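 note: enzyme fragment complementation signal reports receptor beta-arrestin coupling in cells; 0% = agonist plus DMSO wells and 100% = wells without agonist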
EBI2 conf – confirmation of human EBI2 receptor antagonists. shares compounds with EBI2 antag. EBI2 beta-arrestin luminescence, 7a,25-OHC antagonism. inhibition, % at 5 µM. 29% of 2,400 active. AID 651997;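 active = inhibition of at least 50%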
EBI2 agonist – EBI2 agonism counter-screen | shares compounds with EBI2 antag | EBI2-expressing cells, agonist mode, luminescence, 60 min; 0% vehicle, 100% 7α,25-dihydroxycholesterol control | activation, % at 5 µM | 2,400 tested, under 10 active;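 active = activation of at least 50%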
bGal counter – counter-screen for EBI2 antagonists: E. coli beta-galactosidase inhibition; purified beta-galactosidase, luminescent Galacton Star, 15 min; 1% of 2,400 active; inhibition, % at 5 µM; shares compounds with EBI2 antag; AID 652176;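 active = replicate-average signal at least 3 plate SD below neutral wells, shown as high inhibition, flagging enzyme-inhibiting false positives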;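 note: 0% = DMSO wells with enzyme and 100% = wells lacking enzyme; higher means stronger loss of beta-gal luminescence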
* hit, by the source's call; · = not tested or not shown.

SMILES	APJ antagonist	APJ ag	iPSC survival up	CCR6 antag	CXCR6 block	EBI2 antag	EBI2 conf	EBI2 agonist	bGal counter
O=C(/C=C/c1cccc([N+](=O)[O-])c1)N1CCN(S(=O)(=O)c2cccs2)CC1	-6	-1	1	7	1	47*	41	0	7
O=C(NCCc1c[nH]c2ccccc12)C1CCN(S(=O)(=O)c2ccccc2)CC1	15	-2	0	15	6	37	·	·	·
CCCOC(=O)c1ccc(NC(=O)CSC2=Nc3ccccc3C3CC=NN23)cc1 (stereo not drawn)	6	-3	-2	2	11	40*	5	0	-10
Cc1c(Cl)cccc1NC(=O)CCN1C(=O)NC(C)(C)C1=O	-9	-7	0	-10	-5	-7	·	·	·
O=C(Nc1cc(Cl)ccc1N1CCOCC1)c1ccc(Br)o1	4	-2	0	5	4	0	·	·	·
O=C(NCc1cccnc1)Nc1cccc([N+](=O)[O-])c1	27	-4	0	4	-4	-1	·	·	·
COc1cccc(C(=O)Nc2ccc(NC(=O)Cc3ccccc3)cc2)c1	10	1	0	11	-3	66*	40	0	8
CCOc1cnn(-c2cc(Oc3ccc(C)cc3)ncn2)c(=O)c1Cl	-13	0	-2	13	-3	8	·	·	·
Cc1ccc(NC(=O)c2ccc3c(c2)CCN3S(C)(=O)=O)c(C)c1	-1	-2	0	3	-5	-7	·	·	·
O=C(c1ccc2ccccc2c1)N1CCN(c2ccc(O)cc2)CC1	-15	0	-3	8	5	57*	26	-1	-11
CC(C)Oc1ccc(S(=O)(=O)N2CCOCC2)cc1NC(=O)CCCSc1ccccc1	14	-4	-1	24	-6	3	·	·	·
COc1ccc(NC(=O)c2cc(F)cc(F)c2)cc1Cl	11	2	3	0	-1	-5	·	·	·
COc1ccc(CNC(=O)c2cc(=O)c3cc(C)c(C)cc3o2)cc1	-5	-5	0	2	-5	56*	38	1	5
COc1ccc(S(=O)(=O)Nc2cc(SCC(=O)O)c(O)c3ccccc23)cc1	-30	-1	0	6	8	-3	·	·	·
CC(=O)Nc1cccc(NC(=O)Cc2ccc3ccccc3c2)c1	-19	-2	0	-3	15	6	·	·	·
COc1cccc(CNc2nnnn2C)c1	11	3	-1	7	0	-27	·	·	·
CCOc1ccc(/C=N/OCC(=O)NC(c2ccccc2)c2ccccc2)cc1	-1	-3	-2	-15	4	79*	60*	1	7
CC1(C(=O)Nc2ccc3[nH]ncc3c2)CCN1C(=O)CC(c1ccccc1)c1ccccc1 (stereo not drawn)	·	·	14	·	8	48*	13	0	-11
Cc1ccc(/C=N/Nc2ccc3c(C(F)(F)F)cc(C(F)(F)F)nc3n2)cc1	15	-2	-2	10	10	55*	40	2	4
Cc1ccc(OCCNC(=O)c2ccc(C)cc2)cc1	-20	-3	0	1	4	40*	31	-1	-10
Nc1nc(N)nc(C2C=CCCC2)n1 (stereo not drawn)	·	·	2	-1	-10	-5	·	·	·
COc1cccc(N2C(=NC(=O)COc3ccccc3)SC3CS(=O)(=O)CC32)c1 (stereo not drawn)	4	0	0	-7	-1	-10	·	·	·
CC(C)C[C@H]1CNC(=S)N1C[C@H]1CCCN1C[C@H](CC(C)C)N1C[C@H](Cc2ccc(O)cc2)N(CC2CCCCC2)C1=S	·	·	-1	·	11	61*	8	-1	-7
CC(=O)N1c2ccccc2S(=O)(=O)c2c1ccc1ccccc21	·	·	-2	11	-2	4	·	·	·
CCOC(=O)C1CCCN(C(=O)/C=C/c2ccc(Cl)cc2)C1 (stereo not drawn)	-2	-1	2	19	-6	46*	22	0	-7
SMILES	APJ antagonist	APJ ag	iPSC survival up	CCR6 antag	CXCR6 block	EBI2 antag	EBI2 conf	EBI2 agonist	bGal counter
Cc1ccc(Oc2ccc(C(=O)NC3CCSC3=O)cn2)cc1 (stereo not drawn)	2	0	1	-21	1	49*	29	-1	-12
COc1ccc(S(=O)(=O)N2CCN(C(=O)c3ccc(=O)[nH]n3)CC2)cc1OC	4	-6	0	-2	2	2	·	·	·
Cc1ccc(N2CCN(c3ccc(C)cc3)C2c2cccnc2)cc1	-22	3	-2	19	-10	68*	28	0	-12
N/C(Cc1cccc2ccccc12)=N\OC(=O)c1ccccc1F	-110	28	0	-5	-11	-10	·	·	·
O=C(CS)Nc1ccc2ccccc2c1	·	·	1	8	-6	40*	26	0	3
NC(=O)CSc1nnc(Cc2csc(Nc3ccc(F)cc3)n2)n1Cc1ccccc1	3	-6	8	5	4	63*	40	0	7
Cc1ccc(CNC(=O)c2ccc(S(=O)(=O)N3CCCCC3)cc2)cc1	6	4	0	7	-2	64*	27	2	2
Cc1ccc(/C=C/C(=O)NCc2cccs2)c(C)c1	5	2	0	15	-6	39	·	·	·
O=C1Nc2ccccc2C1=Nc1cccc(Cl)c1	12	0	-1	7	6	6	·	·	·
COc1ccc(CNC(=O)N2CCN(S(=O)(=O)c3ccc(C)cc3C)CC2)cc1	-11	0	0	21	-4	63*	39	-1	-17
CCN1C(=O)C(=O)N(CC(=O)Nc2ccccc2OC(F)F)C1=O	18	-3	2	12	-5	-1	·	·	·
Cc1nn(-c2ccccc2)c(C)c1/C=N/NC(=O)c1cc(-c2ccc(Cl)s2)[nH]n1	5	1	-2	-6	-8	52*	30	1	10
O=C(NCCc1c[nH]c2ccccc12)c1ccc(Cl)cc1	0	1	0	9	5	60*	34	-1	-7
